Measurements: ChEMBL document CHEMBL3120087, “3D QSAR studies based in silico screening of 4,5,6-triphenyl-1,2,3,4-tetrahydropyrimidine analogs for anti-inflammatory activity” (2014)
One block for each compound: values may come before it.

Columns and labels:
[1] = test system: Rattus norvegicus; test: Antiinflammatory activity in rat assessed as reduction of paw edema; assay type: functional
How it was run: (§1)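 Albino rats of either sex (150–200 g), six per group, fasted 12 h with water only. […] Paw volume measured by plethysmometer immediately (initial) and then hourly to 4 h. Mean paw volume ± SEM reported with % inhibition of edema versus control.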

[2] = test system: Rattus norvegicus; test: Antiinflammatory activity in albino rat assessed as inhibition of carrageenan-induced paw edema at 20 mg/kg, po administered 1 hr prior to carrageenan challenge measured after 3 hrs relative to vehicle-treated control; assay type: functional; how it was run: as §1
[3] = test system: Rattus norvegicus; test: Antiinflammatory activity in albino rat assessed as inhibition of carrageenan-induced paw edema at 20 mg/kg, po administered 1 hr prior to carrageenan challenge measured after 4 hrs relative to vehicle-treated control; assay type: functional; how it was run: as §1
[4] = test system: Rattus norvegicus; test: Antiinflammatory activity in albino rat assessed as inhibition of carrageenan-induced paw edema at 20 mg/kg, po administered 1 hr prior to carrageenan challenge measured after 1 hr relative to vehicle-treated control; assay type: functional; how it was run: as §1
[5] = test system: Rattus norvegicus; test: Antiinflammatory activity in albino rat assessed as inhibition of carrageenan-induced paw edema at 20 mg/kg, po administered 1 hr prior to carrageenan challenge measured after 2 hrs relative to vehicle-treated control; assay type: functional; how it was run: as §1
[6] = test system: Rattus norvegicus; test: Antiinflammatory activity in albino rat assessed as inhibition of carrageenan-induced paw edema at 20 mg/kg, po administered 1 hr prior to carrageenan challenge measured after 24 hrs relative to vehicle-treated control; assay type: functional
[7] = biological target: T1, Prostaglandin G/H synthase 1 (Ovis aries) (UniProt P05979); test: Inhibition of ovine COX1 using TMPD as substrate at 20 uM incubated for 5 mins prior to substrate addition measured after 5 mins by colorimetry
T1 sequence (whole entry): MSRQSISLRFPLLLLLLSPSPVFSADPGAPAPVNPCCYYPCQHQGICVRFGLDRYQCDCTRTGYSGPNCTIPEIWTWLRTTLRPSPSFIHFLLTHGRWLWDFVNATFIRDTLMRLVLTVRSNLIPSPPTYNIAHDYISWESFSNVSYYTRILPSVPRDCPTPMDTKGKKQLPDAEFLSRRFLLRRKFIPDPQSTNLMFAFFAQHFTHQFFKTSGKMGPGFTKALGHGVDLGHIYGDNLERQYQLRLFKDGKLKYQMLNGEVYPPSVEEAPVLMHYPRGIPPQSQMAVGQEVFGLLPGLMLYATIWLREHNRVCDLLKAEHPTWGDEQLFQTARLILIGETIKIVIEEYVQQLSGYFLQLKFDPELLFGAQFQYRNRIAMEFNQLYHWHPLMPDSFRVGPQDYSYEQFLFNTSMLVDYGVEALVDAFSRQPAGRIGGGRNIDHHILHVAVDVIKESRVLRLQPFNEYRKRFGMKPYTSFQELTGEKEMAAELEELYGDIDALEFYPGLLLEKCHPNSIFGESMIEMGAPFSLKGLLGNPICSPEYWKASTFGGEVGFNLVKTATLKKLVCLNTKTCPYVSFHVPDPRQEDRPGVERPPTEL
How it was run: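 Colorimetric COX assay using peroxidase activity of ovine cyclooxygenase to oxidize TMPD. Assay mixture mixed and incubated at 25 °C for 5 min. Enzyme activity read as absorbance at 590 nm.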

Compound: N=C1NC(c2ccc(Cl)cc2)=C(CC(=O)O)C(c2cccnc2)N1 (configuration not stated)
log(activity) [1]: 0.54

Compound: COc1ccc(C2NC(S)=NC(c3ccc(C)cc3)=C2CC(=O)O)cc1 (configuration not stated)
log(activity) [1]: 0.96

Compound: Cc1ccc(C2=C(CC(=O)O)C(c3cccnc3)NC(S)=N2)cc1 (configuration not stated)
log(activity) [1]: 0.11

Compound: COc1ccc(C2NC(S)=NC(c3ccc(Cl)cc3)=C2CC(=O)O)cc1 (configuration not stated)
log(activity) [1]: 1.02

Compound: Cc1ccc(C2=C(CC(=O)O)C(c3ccc(Cl)cc3)NC(S)=N2)cc1 (configuration not stated)
log(activity) [1]: 0.72

Compound: COc1ccc(OC)c(C2NC(=O)NC(c3ccc(S(C)(=O)=O)cc3)=C2c2ccccc2)c1 (configuration not stated)
inhibition in vivo at 20 mg/kg [2]: 24.4% | inhibition in vivo at 20 mg/kg [3]: 17.3% | inhibition in vivo at 20 mg/kg [4]: 35.6% | inhibition in vivo at 20 mg/kg [5]: 19.1%

Compound: Cc1ccc(C2=C(CC(=O)O)C(c3cccnc3)NC(=N)N2)cc1 (configuration not stated)
log(activity) [1]: 0.58

Compound: Cc1ccc(C2=C(CC(=O)O)C(c3cccs3)NC(=N)N2)cc1 (configuration not stated)
log(activity) [1]: 0.64

Compound: COc1ccc(C2NC(=S)NC(c3ccc(S(C)(=O)=O)cc3)=C2c2ccccc2)c(OC)c1 (configuration not stated)
inhibition in vivo at 20 mg/kg [2]: 10.2% | inhibition in vivo at 20 mg/kg [4]: 15.3% | inhibition in vivo at 20 mg/kg [5]: 26.7%

Compound: COc1ccc(C2NC(=N)NC(c3ccc(C)cc3)=C2CC(=O)O)cc1 (configuration not stated)
log(activity) [1]: 0.88

Compound: N=C1NC(c2ccccc2)=C(CC(=O)O)C(c2cccs2)N1 (configuration not stated)
log(activity) [1]: 0.51

Compound: Cc1ccc(-c2cc(C(F)(F)F)nn2-c2ccc(S(N)(=O)=O)cc2)cc1 [CELECOXIB]
inhibition in vivo at 20 mg/kg [2]: 32.5% | inhibition in vivo at 20 mg/kg [6]: 6.49% | inhibition in vivo at 20 mg/kg [3]: 17.9% | inhibition in vivo at 20 mg/kg [4]: 48.2% | inhibition in vivo at 20 mg/kg [5]: 41.9%

Compound: O=C(O)CC1=C(c2ccc(Cl)cc2)N=C(S)NC1c1ccco1 (configuration not stated)
log(activity) [1]: 0.24

Compound: CN(C)c1ccc(C2NC(=O)NC(c3ccc(Cl)cc3)=C2c2ccc(S(C)(=O)=O)cc2)cc1 (configuration not stated)
inhibition in vivo at 20 mg/kg [2]: 28.9% | inhibition in vivo at 20 mg/kg [3]: 16.1% | inhibition in vivo at 20 mg/kg [4]: 18% | inhibition in vivo at 20 mg/kg [5]: 27.6%

inhibition [7]: 2.36%
Compound: CN(C)c1ccc(C2NC(=O)NC(c3ccc(S(C)(=O)=O)cc3)=C2c2ccccc2)cc1 (configuration not stated)
inhibition in vivo at 20 mg/kg [2]: 26.9% | inhibition in vivo at 20 mg/kg [3]: 9.52% | inhibition in vivo at 20 mg/kg [4]: 46.9% | inhibition in vivo at 20 mg/kg [5]: 41.4%

Compound: O=C(O)CC1=C(c2ccccc2)N=C(S)NC1c1ccc(Cl)cc1 (configuration not stated)
log(activity) [1]: 0.88

Compound: CS(=O)(=O)c1ccc(C2=C(c3ccccc3)C(c3ccccc3)NC(=S)N2)cc1 (configuration not stated)
inhibition in vivo at 20 mg/kg [2]: 43.1% | inhibition in vivo at 20 mg/kg [3]: 18.4% | inhibition in vivo at 20 mg/kg [4]: 46.9% | inhibition in vivo at 20 mg/kg [5]: 30.9%

Compound: N=C1NC(c2ccccc2)=C(CC(=O)O)C(c2ccccc2)N1 (configuration not stated)
log(activity) [1]: 0.64

Compound: N=C1NC(c2ccccc2)=C(CC(=O)O)C(c2ccc(Cl)cc2)N1 (configuration not stated)
log(activity) [1]: 0.64

Compound: O=C(O)CC1=C(c2ccccc2)N=C(S)NC1c1ccccc1 (configuration not stated)
log(activity) [1]: 0.52

Compound: COc1ccc(C2NC(=N)NC(c3ccc(Cl)cc3)=C2CC(=O)O)cc1 (configuration not stated)
log(activity) [1]: 0.92

Compound: COc1ccc(C2NC(=N)NC(c3ccc(Cl)cc3)=C2c2ccc(S(C)(=O)=O)cc2)cc1 (configuration not stated)
inhibition in vivo at 20 mg/kg [2]: 43.6% | inhibition in vivo at 20 mg/kg [6]: 15.6% | inhibition in vivo at 20 mg/kg [3]: 28.6% | inhibition in vivo at 20 mg/kg [4]: 30.2% | inhibition in vivo at 20 mg/kg [5]: 20.5%

Compound: O=C(O)CC1=C(c2ccc(Cl)cc2)N=C(S)NC1c1ccc(Cl)cc1 (configuration not stated)
log(activity) [1]: 0.82

Compound: COc1ccc(OC)c(C2NC(=O)NC(c3ccc(Cl)cc3)=C2c2ccc(S(N)(=O)=O)cc2)c1 (configuration not stated)
inhibition in vivo at 20 mg/kg [2]: 24.4% | inhibition in vivo at 20 mg/kg [3]: 14.3% | inhibition in vivo at 20 mg/kg [4]: 18% | inhibition in vivo at 20 mg/kg [5]: 28.1%

Compound: N=C1NC(c2ccccc2)=C(CC(=O)O)C(c2cccnc2)N1 (configuration not stated)
log(activity) [1]: 0.3

Compound: Cc1ccc(C2=C(CC(=O)O)C(c3ccc(Cl)cc3)NC(=N)N2)cc1 (configuration not stated)
log(activity) [1]: 0.68

Compound: COc1ccc(C2NC(=N)NC(c3ccc(S(C)(=O)=O)cc3)=C2c2ccccc2)cc1OC (configuration not stated)
inhibition in vivo at 20 mg/kg [2]: 37.1% | inhibition in vivo at 20 mg/kg [6]: 3.9% | inhibition in vivo at 20 mg/kg [3]: 11.3% | inhibition in vivo at 20 mg/kg [4]: 24.8% | inhibition in vivo at 20 mg/kg [5]: 18.6%

Compound: N=C1NC(c2ccc(Cl)cc2)=C(CC(=O)O)C(c2ccc(Cl)cc2)N1 (configuration not stated)
log(activity) [1]: 0.74

Compound: O=C(O)CC1=C(c2ccccc2)N=C(S)NC1c1ccco1 (configuration not stated)
log(activity) [1]: 0.57

Compound: COc1ccc(C2NC(S)=NC(c3ccccc3)=C2CC(=O)O)cc1 (configuration not stated)
log(activity) [1]: 0.92

Compound: Cc1ccc(C2=C(CC(=O)O)C(c3cccs3)NC(S)=N2)cc1 (configuration not stated)
log(activity) [1]: 0.28

Compound: O=C(O)CC1=C(c2ccccc2)N=C(S)NC1c1cccnc1 (configuration not stated)
log(activity) [1]: 0.46

Compound: O=C(O)CC1=C(c2ccccc2)N=C(S)NC1c1cccs1 (configuration not stated)
log(activity) [1]: 0.64

Compound: N=C1NC(c2ccc(Cl)cc2)=C(CC(=O)O)C(c2cccs2)N1 (configuration not stated)
log(activity) [1]: 0.64

Compound: O=C(O)CC1=C(c2ccc(Cl)cc2)N=C(S)NC1c1ccccc1 (configuration not stated)
log(activity) [1]: 0.65

Compound: N=C1NC(c2ccc(Cl)cc2)=C(CC(=O)O)C(c2ccco2)N1 (configuration not stated)
log(activity) [1]: 0.56

Compound: COc1ccc(C2NC(=N)NC(c3ccccc3)=C2CC(=O)O)cc1 (configuration not stated)
log(activity) [1]: 0.82

Compound: Cc1ccc(C2=C(CC(=O)O)C(c3ccccc3)NC(=N)N2)cc1 (configuration not stated)
log(activity) [1]: 0.82

Compound: N=C1NC(c2ccccc2)=C(CC(=O)O)C(c2ccco2)N1 (configuration not stated)
log(activity) [1]: 0.55

Compound: Cc1ccc(C2=C(CC(=O)O)C(c3ccco3)NC(S)=N2)cc1 (configuration not stated)
log(activity) [1]: 0.31

Compound: O=C(O)CC1=C(c2ccc(Cl)cc2)N=C(S)NC1c1cccnc1 (configuration not stated)
log(activity) [1]: 0.35

Compound: Cc1ccc(C2=C(CC(=O)O)C(c3ccccc3)NC(S)=N2)cc1 (configuration not stated)
log(activity) [1]: 0.82

Compound: Cc1ccc(C2=C(CC(=O)O)C(c3ccco3)NC(=N)N2)cc1 (configuration not stated)
log(activity) [1]: 0.54

Compound: COc1ccc(C2NC(=O)NC(c3ccc(S(C)(=O)=O)cc3)=C2c2ccccc2)c(OC)c1 (configuration not stated)
inhibition in vivo at 20 mg/kg [2]: 39.1% | inhibition in vivo at 20 mg/kg [4]: 21.6% | inhibition in vivo at 20 mg/kg [5]: 28.1%

Compound: O=C(O)CC1=C(c2ccc(Cl)cc2)N=C(S)NC1c1cccs1 (configuration not stated)
log(activity) [1]: 0.54

Compound: COc1ccc(OC)c(C2NC(=N)NC(c3ccc(S(C)(=O)=O)cc3)=C2c2ccccc2)c1 (configuration not stated)
inhibition in vivo at 20 mg/kg [2]: 20.3% | inhibition in vivo at 20 mg/kg [3]: 10.7% | inhibition in vivo at 20 mg/kg [4]: 25.2% | inhibition in vivo at 20 mg/kg [5]: 24.3%

Compound: N=C1NC(c2ccc(Cl)cc2)=C(CC(=O)O)C(c2ccccc2)N1 (configuration not stated)
log(activity) [1]: 0.78
